Test results published in ChEMBL document CHEMBL4251718, “Isolation of Imaqobactin, an Amphiphilic Siderophore from the Arctic Marine Bacterium Variovorax Species RKJM285” (J Nat Prod, 2018).
pIC50: −log10 of the molar value. Active and inactive are the calls of the source. The calls are words filed in the database; no cut-off is given here.

Columns and labels:
[1] = Metal chelating activity assessed as V3+-compound complex formation after 1 hr by LC-HRMS analysis
Method in brief: (§1)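 500 μg of ligand was dissolved in 1 mL PBS (pH 7.5) and stirred with excess (15 mg) AlCl3, AuCl3 or VCl3 at room temperature for 1 h. Samples went through C18 SPE with a water wash and MeOH elution, were dried, and were redissolved at 500 μg mL−1 in MeOH. Complexes were detected by C18 LC-HRMS using a water/acetonitrile 0.1% formic acid gradient.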

[2] = Metal chelating activity assessed as Al3+-compound complex formation after 1 hr by LC-HRMS analysis; method in brief: as §1
[3] = Metal chelating activity assessed as Au3+-compound complex formation after 1 hr by LC-HRMS analysis; method in brief: as §1
Vero = test: Cytotoxicity against African green monkey Vero cells after 24 hrs by alamar blue assay; type: cell-based; settings: chlorocebus sabaeus
Method in brief: (§2)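 Cytotoxicity was measured with Alamar blue. Fluorescence (ex 560/12, em 590 nm) was read at time zero and 4 h after Alamar blue addition, and IC50 values were calculated from these readings. The free ligand and its Fe(III) and Ga(III) complexes were tested.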

Keratinocyte = test: Cytotoxicity against human epidermal keratinocytes after 24 hrs by alamar blue assay; method in brief: as §2
Staphylococcus aureus = test: Antibacterial activity against methicillin-resistant Staphylococcus aureus ATCC 33591 after 22 hrs by microbroth dilution method; type: functional, organism-based; settings: ATCC 33591, 22 h
Method in brief: (§3)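 CLSI broth microdilution, run in triplicate. OD600 was read at time zero and again after 22 h at 37 °C, and percent growth inhibition was calculated from these readings. The free ligand and its Fe(III) and Ga(III) complexes were tested.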

Enterococcus faecium = test: Antimicrobial activity against vancomycin-resistant Enterococcus faecium EF379 after 22 hrs by micro broth dilution assay; type: functional, organism-based; settings: EF379, 22 h; method in brief: as §3
Staphylococcus warneri = test: Antimicrobial activity against Staphylococcus warneri ATCC 17917 after 22 hrs by micro broth dilution assay; type: functional, organism-based; settings: ATCC 17917, 22 h; method in brief: as §3
Proteus vulgaris = test: Antimicrobial activity against Proteus vulgaris ATCC 12454 after 22 hrs by micro broth dilution assay; type: functional, organism-based; settings: ATCC 12454, 22 h; method in brief: as §3

## CCCCCCCCCCCC(=O)NC(CCCN(O)C=O)C(O)C(C)C(=O)N[C@@H](CO)C(=O)N[C@@H]1CCCN(O)C(=O)CC(C)OC(=O)[C@H]([C@@H](O)C(=O)O)NC(=O)[C@H]([C@@H](C)O)NC1=O (some centres undefined)
[1]
  Activity: Active
[2]
  Activity: Active
[3]
  Activity: Active
Vero
  Activity: Non-Toxic
Keratinocyte
  Activity: Non-Toxic
Staphylococcus aureus
  pIC50: 4.46
Enterococcus faecium
  pIC50: 4.96
Staphylococcus warneri
  pIC50: 4.55
Proteus vulgaris
  pIC50: 4.85
